Active and inactive are the calls of the source. The rule behind the calls is not given here. *1 amine or outer side, *2 acyl side, *3 side chain or, on linkers, in order; H or OH if unused. Where a SMILES comes first, the peptide text is derived from it. Bridges are numbered along the chain shown (N, C = ends). [ ]: non-standard residue; d: D form. The star is where a group is joined. pTerphenylCO(4''-OnC5H11) = CCCCCOc1ccc(-c2ccc(-c3ccc(C(=O)*)cc3)cc2)cc1; Orn(4R-OH,5R-OH) = O=C([C@H](C[C@@H](O)[C@@H](O)N[*:3])N[*:1])[*:2]; hTyr(3S-OH,4S-OH) = N[C@H](C(=O)O)[C@H](O)[C@@H](O)c1ccc(O)cc1; Pro(3S-OH,4S-Me) = C[C@H]1CN[C@H](C(=O)O)[C@H]1O; Hyp = O=C(O)[C@@H]1C[C@@H](O)CN1
Experiments:
[1] = tested on: Aspergillus fumigatus; experiment: Antifungal activity against Aspergillus fumigatus H237 assessed as abnormal hyphal growth by CLSI method; assay type: functional; conditions: read-out: MEC
Method in brief: (§1)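 MEC by CLSI broth microdilution in RPMI 1640. Conidia were incubated with or without drug for 48 h at 37°C, in triplicate.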

[2] = tested on: Aspergillus fumigatus; experiment: Antifungal activity against Aspergillus fumigatus H237 expressing dominant-active rasA gene assessed as abnormal hyphal growth by CLSI method; assay type: functional; conditions: read-out: MEC; method in brief: as §1
[3] = tested on: Aspergillus fumigatus; experiment: Antifungal activity against rasA deficient Aspergillus fumigatus H237 assessed as abnormal hyphal growth by CLSI method; assay type: functional; conditions: read-out: MEC; method in brief: as §1
[4] = tested on: Aspergillus fumigatus; experiment: Antifungal activity against crzA deficient Aspergillus fumigatus Af293 assessed as abnormal hyphal growth by CLSI method; assay type: functional; conditions: read-out: MEC; method in brief: as §1
[5] = tested on: Aspergillus fumigatus; experiment: Antifungal activity against Aspergillus fumigatus Af293 expressing crzA gene assessed as abnormal hyphal growth by CLSI method; assay type: functional; conditions: read-out: MEC; method in brief: as §1
[6] = tested on: Aspergillus fumigatus; experiment: Antifungal activity against cnaA deficient Aspergillus fumigatus Af293 assessed as abnormal hyphal growth by CLSI method; assay type: functional; conditions: read-out: MEC; method in brief: as §1
[7] = tested on: Aspergillus fumigatus; experiment: Antifungal activity against Aspergillus fumigatus H237 expressing rasA gene assessed as abnormal hyphal growth by CLSI method; assay type: functional; conditions: read-out: MEC; method in brief: as §1
[8] = tested on: Aspergillus fumigatus; experiment: Antifungal activity against Aspergillus fumigatus Af293 assessed as abnormal hyphal growth by CLSI method; assay type: functional; conditions: read-out: MEC; method in brief: as §1
[9] = tested on: Aspergillus fumigatus; experiment: Antifungal activity against Aspergillus fumigatus Af293 expressing cnaA gene assessed as abnormal hyphal growth by CLSI method; assay type: functional; conditions: read-out: MEC; method in brief: as §1
[10] = tested on: Aspergillus fumigatus; experiment: Antifungal activity against cnaA deficient Aspergillus fumigatus Af293 assessed as inhibition of hyphal growth at germling stage at 1 ug/ml by CLSI method; assay type: functional, organism-based
Method in brief: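 Conidia were grown as for CLSI susceptibility testing in RPMI 1640 with or without echinocandin (1 μg/ml) for 48 h at 37°C. Hyphal morphology was then examined by bright-field microscopy.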

| Compound | minimal effective concentration [1] | minimal effective concentration [2] | minimal effective concentration [3] | minimal effective concentration [4] | minimal effective concentration [5] | minimal effective concentration [6] | minimal effective concentration [7] | minimal effective concentration [8] | minimal effective concentration [9] | Activity [10] |
| --- | --- | --- | --- | --- | --- | --- | --- | --- | --- | --- |
| C=CC[C@@H]1/C=C(\C)C[C@H](C)C[C@H](OC)[C@H]2O[C@@](O)(C(=O)C(=O)N3CCCC[C@H]3C(=O)O[C@H](/C(C)=C/[C@@H]3CC[C@@H](O)[C@H](OC)C3)[C@H](C)[C@@H](O)CC1=O)[C@H](C)C[C@@H]2OC [TACROLIMUS ANHYDROUS] | 0.02 µg/mL | 0.01 µg/mL | 0.001 µg/mL | 0.01 µg/mL | 0.02 µg/mL | > 80 µg/mL | 0.02 µg/mL | 0.02 µg/mL | 0.02 µg/mL |  |
| CCCCCOc1ccc(-c2ccc(-c3ccc(C(=O)N[C@H]4C[C@@H](O)[C@@H](O)NC(=O)[C@@H]5[C@@H](O)[C@@H](C)CN5C(=O)[C@H]([C@@H](C)O)NC(=O)[C@H]([C@H](O)[C@@H](O)c5ccc(O)cc5)NC(=O)[C@@H]5C[C@@H](O)CN5C(=O)[C@H]([C@@H](C)O)NC4=O)cc3)cc2)cc1 [ANIDULAFUNGIN] ({pTerphenylCO(4''-OnC5H11)}-[Orn(4R-OH,5R-OH)]T[Hyp][hTyr(3S-OH,4S-OH)]T[Pro(3S-OH,4S-Me)]; lactam 1-C) | 0.0625 µg/mL | 0.0156 µg/mL | 2 µg/mL | 0.0156 µg/mL | 0.125 µg/mL | 0.0039 µg/mL | 0.125 µg/mL | 0.0625 µg/mL | 0.0625 µg/mL | Active |

From ChEMBL document CHEMBL1649120, “Differential effects of inhibiting chitin and 1,3-{beta}-D-glucan synthesis in ras and calcineurin mutants of Aspergillus fumigatus” (2009)
